In assay [1] the test system is Rattus norvegicus. The assay is described as follows: In vivo potentiation of ANF induced hypotension in rat, following subcutaneous dose of 30 mg/kg. It is filed as functional. A digest of the protocol: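 Conscious male SHR (270–300 g) had caudal artery and jugular vein cannulae placed under ether. After at least 90 min of stabilization, ANF 103-125 or 99-126 was given as an iv bolus at a submaximal dose. 60–90 min later, drug or vehicle (0.2% aqueous methylcellulose with 20% Tris-HCl) was given sc. ANF was repeated 15 min after dosing, and the response was compared with vehicle controls. Values are means of four or more animals.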

Assay [2] has as its target T1, Angiotensin-converting enzyme (Oryctolagus cuniculus, UniProt P12822).
T1 sequence (P12822 whole entry): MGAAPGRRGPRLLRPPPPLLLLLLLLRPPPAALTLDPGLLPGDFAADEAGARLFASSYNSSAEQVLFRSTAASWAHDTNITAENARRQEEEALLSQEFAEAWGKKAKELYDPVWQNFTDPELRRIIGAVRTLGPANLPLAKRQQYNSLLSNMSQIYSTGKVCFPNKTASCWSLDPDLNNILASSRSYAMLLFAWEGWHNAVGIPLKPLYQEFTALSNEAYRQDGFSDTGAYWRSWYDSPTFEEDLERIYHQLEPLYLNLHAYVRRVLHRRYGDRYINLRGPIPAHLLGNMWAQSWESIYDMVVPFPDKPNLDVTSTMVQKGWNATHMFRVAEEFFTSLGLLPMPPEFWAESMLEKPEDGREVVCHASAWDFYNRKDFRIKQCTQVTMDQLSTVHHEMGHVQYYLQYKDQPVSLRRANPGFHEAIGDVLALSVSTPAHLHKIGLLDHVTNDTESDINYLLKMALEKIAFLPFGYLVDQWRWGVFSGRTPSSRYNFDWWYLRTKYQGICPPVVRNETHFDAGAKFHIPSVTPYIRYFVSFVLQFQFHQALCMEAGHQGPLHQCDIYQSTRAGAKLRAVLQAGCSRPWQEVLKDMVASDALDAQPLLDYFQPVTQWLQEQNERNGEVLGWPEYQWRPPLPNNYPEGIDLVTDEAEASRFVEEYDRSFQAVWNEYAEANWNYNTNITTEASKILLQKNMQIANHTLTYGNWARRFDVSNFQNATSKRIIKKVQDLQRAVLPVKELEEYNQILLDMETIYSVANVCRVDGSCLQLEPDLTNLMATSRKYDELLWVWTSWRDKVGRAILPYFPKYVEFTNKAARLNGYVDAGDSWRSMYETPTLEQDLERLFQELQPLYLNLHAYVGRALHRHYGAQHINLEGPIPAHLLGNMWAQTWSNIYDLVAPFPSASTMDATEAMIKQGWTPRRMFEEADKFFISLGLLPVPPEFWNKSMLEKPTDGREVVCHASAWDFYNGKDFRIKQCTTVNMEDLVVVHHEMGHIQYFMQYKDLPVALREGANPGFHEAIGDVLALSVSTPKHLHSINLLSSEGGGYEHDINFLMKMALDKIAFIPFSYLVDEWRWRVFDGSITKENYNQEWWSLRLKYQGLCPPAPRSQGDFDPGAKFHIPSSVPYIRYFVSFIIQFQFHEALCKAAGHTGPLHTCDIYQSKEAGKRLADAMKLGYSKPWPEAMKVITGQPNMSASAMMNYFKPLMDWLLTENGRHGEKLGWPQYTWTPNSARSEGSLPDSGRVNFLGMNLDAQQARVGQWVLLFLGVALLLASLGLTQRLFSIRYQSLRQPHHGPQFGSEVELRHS
The assay can be described thus: Tested in vitro for its inhibitory activity against angiotensin converting enzyme.

A further assay addresses T2, Neprilysin (Oryctolagus cuniculus, UniProt P08049).
T2 sequence (P08049 whole entry): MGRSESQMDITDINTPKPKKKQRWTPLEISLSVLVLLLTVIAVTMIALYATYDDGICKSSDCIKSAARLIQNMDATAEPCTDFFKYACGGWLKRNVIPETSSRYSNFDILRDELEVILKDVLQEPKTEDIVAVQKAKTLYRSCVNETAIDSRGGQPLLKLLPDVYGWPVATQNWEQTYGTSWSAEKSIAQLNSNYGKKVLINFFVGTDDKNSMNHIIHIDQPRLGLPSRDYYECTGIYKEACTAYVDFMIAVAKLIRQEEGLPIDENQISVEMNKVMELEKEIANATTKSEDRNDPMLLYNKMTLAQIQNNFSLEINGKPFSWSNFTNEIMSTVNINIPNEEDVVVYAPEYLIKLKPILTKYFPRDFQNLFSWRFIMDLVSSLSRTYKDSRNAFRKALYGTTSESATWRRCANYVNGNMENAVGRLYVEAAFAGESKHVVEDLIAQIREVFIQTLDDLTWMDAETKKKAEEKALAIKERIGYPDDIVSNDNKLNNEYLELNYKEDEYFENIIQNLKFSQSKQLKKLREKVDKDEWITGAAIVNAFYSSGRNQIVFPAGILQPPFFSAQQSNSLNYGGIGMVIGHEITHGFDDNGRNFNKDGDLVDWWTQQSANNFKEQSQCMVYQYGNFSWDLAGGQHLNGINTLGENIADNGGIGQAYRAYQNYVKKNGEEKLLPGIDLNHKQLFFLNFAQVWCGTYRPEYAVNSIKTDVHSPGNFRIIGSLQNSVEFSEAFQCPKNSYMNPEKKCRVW
The assay is described as follows: In vitro inhibitory activity against neutral endopeptidase (NEP). The gist of the method:
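Purified rabbit kidney NEP (EC 24.11) was the enzyme source, with [³H]Leu-enkephalin as the substrate.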

Assay [3] relates to Rattus norvegicus. The assay can be described thus: Tested for in vivo Antihypertensive activity in DOCA rat by giving peroral dose of 30 mg/kg. It is filed as functional. The settings on record: route oral. The gist of the method:
(§1)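 Male Sprague-Dawley rats (100–150 g) had DOCA-Na hypertension induced and were used 17–21 days later if mean BP was >150 mmHg. Rats were not fasted. Mean BP was recorded after 90-min equilibration. Dosing was sc in TRIS buffer (2 mL/kg) or po in 0.4% aqueous methylcellulose (4 mL/kg). The maximum BP fall over 4 h versus vehicle controls was taken, averaged over four or more animals.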

Assay [4] has as its system Rattus norvegicus. The assay can be described thus: Tested for in vivo Antihypertensive activity in DOCA rat by giving peroral dose of 10 mg/kg. To be noted: route oral. Type of assay: functional. The gist of the method:
as §1

Where only a bound is given, the exact number is not on record here.

Take `Cc1ccc(CSC[C@@H](NC(=O)[C@H](CS)Cc2ccc(-c3ccccc3)cc2)C(=O)O)cc1`: the Delta blood pressure with Rattus norvegicus [1] stood at 0 mmHg. In addition, the figures for the IC50 (in assay [2]; against Neprilysin) were more than 1000 nM and 290 nM, respectively.
Regarding `Cc1ccc(CSC[C@@H](NC(=O)[C@@H](CS)Cc2ccc(-c3ccccc3)cc2)C(=O)O)cc1`, the Delta blood pressure in the assay on Rattus norvegicus [1] is 0 mmHg; in the assay on Rattus norvegicus [3] it was 19 mmHg. Further, the IC50 (in assay [2]; on Neprilysin) was 180 nM throughout.
Regarding `Cc1ccc(CSC[C@@H](NC(=O)[C@@H](CS)Cc2ccc3ccccc3c2)C(=O)O)cc1`, the Delta blood pressure in the assay on Rattus norvegicus [1] came to 0 mmHg. For the same compound, the IC50 – broadly, the concentration at which inhibition is half-maximal – in assay [2] was 460 nM; at Neprilysin, more than 300 nM.
Take `CSCC[C@@H](NC(=O)[C@@H](CS)Cc1ccccc1)C(=O)O`: the Delta blood pressure with Rattus norvegicus [1] is 23 mmHg; in the assay on Rattus norvegicus [4], 31 mmHg. Also, the IC50 came to 35 nM in assay [2] and 6.5 nM at Neprilysin.
For the compound `CSCC[C@@H](NC(=O)[C@H](CSC(C)=O)Cc1ccccc1)C(N)=O`, the Delta blood pressure in the assay with Rattus norvegicus [1] is listed as 27 mmHg.
As for `CSCC[C@@H](NC(=O)C(CSC(C)=O)Cc1ccccc1)C(=O)NCCO` (some centres not stated), the Delta blood pressure was 25 mmHg with Rattus norvegicus [1] and 24 mmHg in the assay with Rattus norvegicus [4].
In the case of `Cc1ccc(CSC[C@@H](NC(=O)[C@@H](CS)Cc2ccccc2)C(N)=O)cc1`, the Delta blood pressure in the assay with Rattus norvegicus [1] amounted to 0 mmHg. Moreover, the IC50 on Neprilysin was more than 300 nM.
With `CC(=O)SC[C@@H](Cc1ccccc1)C(=O)N[C@H](CSCc1ccc(C)cc1)C(N)=O`, the Delta blood pressure with Rattus norvegicus [1] is listed as 12 mmHg; in the assay on Rattus norvegicus [4], 29 mmHg.
For `Cc1ccc(CSC[C@@H](NC(=O)[C@H](CS)Cc2ccccc2)C(=O)O)cc1C`, the Delta blood pressure in the assay on Rattus norvegicus [1] is on record as 0 mmHg. Moreover, the IC50 in assay [2] is more than 1000 nM; at Neprilysin it was 541 nM.
In the case of `Cc1ccc(CSC[C@@H](NC(=O)[C@H](CS)Cc2ccc3ccccc3c2)C(=O)O)cc1`, the Delta blood pressure in the assay on Rattus norvegicus [1] is given as 0 mmHg.
Regarding `COc1ccc(CSC[C@@H](NC(=O)[C@@H](CS)Cc2ccccc2)C(=O)O)cc1`, the figures for the IC50 (in assay [2]; against Neprilysin) were 95 nM and 2 nM, respectively. For the same compound, the Delta blood pressure in the assay on Rattus norvegicus [3] was determined as 28 mmHg.
Regarding `CSCC[C@@H](NC(=O)[C@@H](CS)Cc1ccccc1)C(N)=O`, the Delta blood pressure in the assay with Rattus norvegicus [1] came to 26 mmHg. The figures for the IC50 (in assay [2]; on Neprilysin) were more than 1000 nM and 76 nM, respectively.
On to `CSCC[C@@H](NC(=O)C(CSC(C)=O)Cc1ccccc1)C(=O)N1CCOCC1` (some centres not stated), for which the Delta blood pressure stood at 24 mmHg in the assay with Rattus norvegicus [1] and 20 mmHg in the assay with Rattus norvegicus [4]. Further, the IC50 at Neprilysin is more than 300 nM.
With `CCCC(CS)C(=O)N[C@H](CCSC)C(=O)O` (some centres not stated), the values for the IC50 (in assay [2]; at Neprilysin) were more than 1000 nM and 2.5 nM, respectively.
For the compound `CSCC[C@@H](NC(=O)[C@@H](CS)CCc1ccccc1)C(=O)O`, the IC50 in assay [2] was found to be 150 nM; on Neprilysin, 60 nM. In the assay with Rattus norvegicus [4], the Delta blood pressure is 18 mmHg.
`CCOC(=O)CNC(=O)[C@@H](CCSC)NC(=O)C(CSC(C)=O)Cc1ccccc1` (some centres not stated) gave a Delta blood pressure in the assay on Rattus norvegicus [4] of 0 mmHg. On Neprilysin, this compound registered an IC50 of more than 300 nM.
Consider `O=C(N[C@H](CSCc1ccccc1)C(=O)O)[C@H](CS)Cc1ccc(Cl)cc1`, for which the Delta blood pressure in the assay with Rattus norvegicus [1] is reported as 0 mmHg. Also, the IC50 in assay [2] is more than 1000 nM; against Neprilysin it was 147 nM.
With `CCSCC[C@@H](NC(=O)[C@H](CS)Cc1ccccc1)C(=O)O`, the Delta blood pressure in the assay on Rattus norvegicus [1] came to 30 mmHg; with Rattus norvegicus [3], 0 mmHg. The figures for the IC50 (in assay [2]; at Neprilysin) were more than 1000 nM and 31 nM, respectively.
Take `O=C(N[C@H](CSCCc1ccccc1)C(=O)O)[C@@H](CS)Cc1ccccc1`: the Delta blood pressure with Rattus norvegicus [1] is 37 mmHg; in the assay on Rattus norvegicus [3], 0 mmHg. Also, the IC50 in assay [2] came to 80 nM; on Neprilysin it was 110 nM.
Regarding `CSCC[C@@H](NC(=O)[C@H](CS)Cc1ccccc1)C(=O)O`, the Delta blood pressure in the assay with Rattus norvegicus [1] came out at 50 mmHg; with Rattus norvegicus [4], 30 mmHg. Moreover, the IC50 in assay [2] is more than 1000 nM; against Neprilysin, 3.5 nM.
Turning to `CSCC[C@@H](NC(=O)[C@H](CS)Cc1ccccc1)C(N)=O`, the IC50 in assay [2] is more than 1000 nM; at Neprilysin, 94 nM.
Regarding `COC(=O)[C@@H](CCSC)NC(=O)[C@H](CSC(C)=O)Cc1ccccc1`, the values for the Delta blood pressure in the assay on Rattus norvegicus [1] and in the assay with Rattus norvegicus [4] were 45 mmHg and 14 mmHg, respectively.
With `CC(C)(C)SC[C@@H](NC(=O)[C@H](CS)Cc1ccccc1)C(=O)O`, in the assay with Rattus norvegicus [1], the Delta blood pressure is on record as 0 mmHg. Besides, the IC50 amounted to 640 nM in assay [2] and 231 nM against Neprilysin.
On to `CCSC[C@@H](NC(=O)C(CS)Cc1ccccc1)C(=O)O` (some centres not stated), for which the Delta blood pressure in the assay with Rattus norvegicus [1] is reported as 25 mmHg. The figures for the IC50 (in assay [2]; at Neprilysin) were 45 nM and 6.5 nM, respectively.
For `CCSCC[C@@H](NC(=O)[C@@H](CS)Cc1ccccc1)C(=O)O` the same measures were 20 mmHg, 215 nM and 5 nM.
For `Cc1ccc(CSC[C@@H](NC(=O)[C@H](CS)Cc2cccc3ccccc23)C(=O)O)cc1`, in that order: 0 mmHg, 90 nM and 39 nM.
On to `O=C(N[C@H](CSC(c1ccccc1)(c1ccccc1)c1ccccc1)C(=O)O)C(CS)Cc1ccccc1` (some centres not stated), for which the Delta blood pressure in the assay on Rattus norvegicus [1] is given as 0 mmHg. Moreover, the IC50 is more than 1000 nM in assay [2] and 274 nM against Neprilysin.
`CCOC(=O)[C@@H](CCSC)NC(=O)C1(CSC(C)=O)CCCC1` returned a Delta blood pressure in the assay on Rattus norvegicus [4] of 27 mmHg.
For `O=C(N[C@H](CSCCc1ccccc1)C(=O)O)[C@H](CS)Cc1ccccc1`, the Delta blood pressure stood at 23 mmHg in the assay on Rattus norvegicus [1] and 38 mmHg in the assay with Rattus norvegicus [3]. For the same compound, the IC50 in assay [2] is more than 1000 nM; against Neprilysin, 133 nM.
Take `CSCC[C@@H](NC(=O)C(CSC(C)=O)Cc1ccccc1)C(=O)N1CCCC1` (some centres not stated): the Delta blood pressure with Rattus norvegicus [1] is 29 mmHg; in the assay on Rattus norvegicus [4], 24 mmHg.
For the compound `O=C(N[C@@H](CSCc1ccccc1)C(=O)O)[C@@H](CS)Cc1ccccc1`, the Delta blood pressure in the assay on Rattus norvegicus [1] was 11 mmHg. In addition, the 50% inhibitory concentration (IC50) in assay [2] worked out at 115 nM; at Neprilysin, 19 nM.
Consider `CCCC(CS)C(=O)N[C@H](CSCC)C(=O)O` (some centres not stated), for which the IC50 in assay [2] is 1000 nM; against Neprilysin, more than 300 nM.
